Laboratory results reported in ChEMBL document CHEMBL1165858, “Synthesis and biological evaluation of beta-chloro vinyl chalcones as inhibitors of TNF-alpha and IL-6 with antimicrobial activity” (Eur J Med Chem, 2010).
In brackets after ≈: the same amount, converted by molar mass. Activity calls are given as the source filed them. No cut-off for these calls is given here.

What was measured:
[1] = test system: Klebsiella pneumoniae; assay: Antibacterial activity against Klebsiella pneumoniae NCIM 5082 at > 100 […] after 24 hrs by disc diffusion method; type: functional, organism-based
[2] = test system: THP-1; assay: Antiinflammatory activity in human THP1 cells assessed as inhibition of LPS-induced IL-6 secretion at 10 uM treated 30 mins before LPS challenge measured after 24 hrs by ELISA relative to control; type: functional
How it was run: (§1)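 THP-1 cells were grown in RPMI 1640 with 10% FBS and penicillin/streptomycin, then differentiated with PMA. Compound or vehicle (0.5% DMSO) was added for 30 min at 37 °C, followed by LPS (E. coli 0127:B8, final 1 µg/mL). After 24 h at 37 °C in 5% CO2, TNF-α and IL-6 in the supernatants were quantified by ELISA. Values are the mean of n = 2.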

[3] = test system: Trichoderma viride; assay: Antibacterial activity against Trichoderma viride TT at > 100 […] after 72 hrs by disc diffusion method; type: functional, organism-based
[4] = Cytotoxicity against […] at 10 uM; type: cell-based
[5] = test system: Aspergillus fumigatus; assay: Antibacterial activity against Aspergillus fumigatus NCIM 902 at > 100 […] after 72 hrs by disc diffusion method; type: functional, organism-based
[6] = test system: Aspergillus niger; assay: Antibacterial activity against Aspergillus niger NCIM 545 at > 100 […] after 72 hrs by disc diffusion method; type: functional, organism-based
[7] = test system: Candida albicans; assay: Antibacterial activity against Candida albicans NCIM 3100 at > 100 […] after 72 hrs by disc diffusion method; type: functional, organism-based
[8] = test system: Proteus vulgaris; assay: Antibacterial activity against Proteus vulgaris NCIM 2813 after 24 hrs by disc diffusion method; type: functional; details: for MIC: Proteus vulgaris, NCIM 2813, 24 h
How it was run: (§2)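 Paper disc diffusion (6.25 mm Whatman no.1 discs, dry-heat sterilized at 140 °C for 1 h) loaded with compounds at different concentrations in DMSO. Discs were placed in triplicate on nutrient agar seeded with fresh bacterial culture and incubated at 37 °C for 24 h, with solvent and growth controls. Zones of inhibition (mm) and MIC, the concentration completely inhibiting growth, were recorded.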

[9] = test system: THP-1; assay: Antiinflammatory activity in human THP1 cells assessed as inhibition of LPS-induced TNFalpha secretion at 10 uM treated 30 mins before LPS challenge measured after 24 hrs by ELISA relative to control; type: functional; how it was run: as §1
[10] = test system: Staphylococcus aureus; assay: Antibacterial activity against Staphylococcus aureus NCIM 2120 at > 100 […] after 24 hrs by disc diffusion method; type: functional, organism-based
[11] = test system: Penicillium chrysogenum; assay: Antibacterial activity against Penicillium chrysogenum NCIM 707 at > 100 […] after 72 hrs by disc diffusion method; type: functional, organism-based
[12] = test system: Escherichia coli; assay: Antibacterial activity against Escherichia coli NCIM 2065 after 24 hrs by disc diffusion method; type: functional; how it was run: as §2
[13] = test system: Bacillus subtilis; assay: Antibacterial activity against Bacillus subtilis NCIM 2546 after 24 hrs by disc diffusion method; type: functional; how it was run: as §2
[14] = test system: Bacillus subtilis; assay: Antibacterial activity against Bacillus subtilis NCIM 2546 at > 100 […] after 24 hrs by disc diffusion method; type: functional, organism-based
[15] = test system: Escherichia coli; assay: Antibacterial activity against Escherichia coli NCIM 2065 at > 100 […] after 24 hrs by disc diffusion method; type: functional, organism-based
[16] = test system: Aspergillus niger; assay: Antibacterial activity against Aspergillus niger NCIM 545 after 72 hrs by disc diffusion method; type: functional
How it was run: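 Agar disc diffusion against fungi. Fungi were maintained on potato dextrose agar at (25 ± 2) °C for five days before use. Compounds were dissolved in DMSO (10 mg/mL initial solutions) and loaded on discs placed on freshly seeded plates alongside a solvent control disc. Plates were held at 4 °C for 24 h for diffusion, then incubated at 37 ± 5 °C for 72 h. Zones of inhibition (mm) and MICs were recorded.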

SMILES | MIC [1] | inhibition at 10 µM [2] [%] | MIC [3] | Activity [4] | MIC [5] | MIC [6] | MIC [7] | inhibition zone (IZ) [8] [mm] | MIC [8] [µg/mL] | inhibition at 10 µM [9] [%] | MIC [10] | MIC [11] | inhibition zone (IZ) [12] [mm] | MIC ([12]; Escherichia coli, NCIM 2065, 24 h) [µg/mL] | inhibition zone (IZ) [13] [mm] | MIC [14] | MIC [15] | inhibition zone (IZ) [16] [mm] | MIC ([16]; Aspergillus niger, NCIM 545, 72 h) [µg/mL]
COc1cc(O)c(C(=O)/C=C/C=C(\Cl)c2cccc(Cl)c2)c(OC)c1 | inactive | 31 | inactive | Non-toxic | inactive | inactive | inactive | 18 | 25 (≈ 65.9 µM) | 0 | inactive | inactive | 16 | 50 (≈ 132 µM) | 12 | – | – | – | –
COc1ccc(/C(Cl)=C/C=C/C(=O)c2c(O)cc(OC)cc2OC)cc1 | inactive | 78 | inactive | Non-toxic | inactive | – | inactive | 17 | 50 (≈ 133 µM) | 18 | inactive | inactive | – | – | – | inactive | inactive | 16 | 50 (≈ 133 µM)
